One block for each molecule: values may come before it. Calls of active or inactive are those of the source.
How the values were obtained:
Mus musculus [1] = organism: Mus musculus; test: Gross behavioral effects ascertained in mice; C indicates overt convulsant; type: functional, organism-based
In short: (§1)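 Male Swiss Webster mice, 18–24 g, three per dose, given ip doses of 1, 3, 10, 30, 100 and 300 mg/kg. Observed for gross behavior and held for 4 days. Scored as weak (W), stimulant (S), depressant (D) or convulsant (C).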

Mus musculus [2] = test: (§2) Ability to antagonise intraperitoneal dose; inactive (<10% antagonism) at 30 mgjkg is represented as I-30.; type: functional, organism-based
In short: (§3)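 Nonfasted male Swiss Webster mice, 18–24 g, ten per dose level and in saline controls. Test compound given ip 30 min before tetrabenazine 32 mg/kg ip; dose expressed as free base. Motor activity and ptosis scored. Control response ≤90% corrected by Abbott's formula.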

Rattus norvegicus [3] = organism: Rattus norvegicus; test: Ability to inhibit the uptake of tritiated norepinephrine (NE) 0.1 uM concentration; type: functional
In short: (§4)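 Male Wistar rat brain synaptosomes (P2 fraction): hypothalamus for NE, striatum for DA, cerebral cortex for 5-HT. Buffer is Tris- or HEPES-buffered salt medium with glucose, ascorbate and nialamide, pH 7.4 at 37 °C. Preincubated 10 min at 37 °C with compound. Uptake started with [3H]NE 100–300 nM, [3H]DA 50–300 nM or [3H]5-HT 100–200 nM, incubated 3 min (DA) or 6–10 min (NE, 5-HT). Blanks held on ice. Filtered, counted by scintillation.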

[4] = target: Sodium-dependent serotonin transporter (Rattus norvegicus) (UniProt P31652); test: Ability to inhibit the uptake of [3H]- serotonin(5-HT) 0.1 uM concentration at rat brain synaptosomes; type: functional, subcellular; in short: as §4
Mus musculus [5] = test: as §2; type: functional, organism-based; in short: as §3; remark: listed apart in the source
[6] = target: Sodium-dependent dopamine transporter (Rattus norvegicus, UniProt P23977); test: Inhibition of the uptake of tritiated dopamine (DA) in rat synaptosomes; type: subcellular, Brain
[7] = target: Serotonin 1 (5-HT1) receptor (Rattus norvegicus) (UniProt P28564+P30940+P19327+P28565); test: Binding affinity towards serotonin S1 receptor at 1.0 uM; type: protein assay
In short: (§5)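 Rat brain crude synaptic membranes in 20 mM NaHEPES pH 7.5. Ligands: α1 cortex […] 0.4 nM, nonspecific with (-)-NE 100 μM, 30 min at 25 °C. […] D2 striatum [3H]spiperone 0.05 nM with (+)-butaclamol 1 μM, 45 min at 37 °C. S1 cortex [3H]5-HT 1 nM plus glutathione and MgCl2, with 5-HT 10 μM, 20 min at 37 °C. […] Samples filtered on GF/B and counted.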

[8] = target: Serotonin 2 (5-HT2) receptor (Rattus norvegicus) (UniProt P30994+P08909+P14842); test: Binding affinity towards 5-hydroxytryptamine 2 receptor; type: protein assay; settings: concentration not given here; in short: as §5
[9] = target: D(2) dopamine receptor (Rattus norvegicus) (UniProt P61169); test: Binding affinity towards dopamine receptor D2 at 1.0 uM concentration; in short: as §5
Rattus norvegicus [10] = organism: Rattus norvegicus; test: Ability to inhibit the uptake of tritiated dopamine (DA); type: functional; in short: as §4
Mus musculus [11] = test: as §2; type: functional, organism-based; remark: listed apart in the source
In short: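 Swiss Webster male albino mice, nonfasted, 18–24 g, 10 per dose and in saline control. Compound given ip 30 min before TBZ 32 mg/kg ip. Motor activity and ptosis scored. Response corrected by Abbott's formula when control response was 90% or less. Doses expressed as free base.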

Rattus norvegicus [12] = test: Ability to inhibit the uptake of tritiated norepinephrine (NE) 0.1 mg/kg concentration; type: functional
Rattus norvegicus [13] = test: Ability to inhibit the uptake of tritiated serotonin(5-HT) 0.1 mg/kg concentration; type: functional
Mus musculus [14] = organism: Mus musculus; test: Gross behavioral effects ascertained in mice; D indicates significant depressant properties.; type: functional, organism-based
In short: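 Male Swiss Webster albino mice, 18–24 g, three per dose, given ip 1, 3, 10, 30, 100 and 300 mg/kg. Gross behaviour observed and held 4 days. Estimated LD50 range from lethality count on day 4. Scored as weak stimulant/depressant, significant stimulant, significant depressant or overt convulsant.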

Mus musculus [15] = test: Ability to antagonise intraperitoneal dose; inactive (<10% antagonism) at 30 mg/kg is represented as I-30.; type: functional, organism-based; set-up: dose 30 mg/kg; in short: as §3
[16] = target: T1, Adrenergic receptor alpha-1 (Rattus norvegicus, UniProt P15823+P23944+P43140); test: Binding affinity towards alpha-1 adrenergic receptor; type: protein assay
T1 sequence (P15823 whole entry): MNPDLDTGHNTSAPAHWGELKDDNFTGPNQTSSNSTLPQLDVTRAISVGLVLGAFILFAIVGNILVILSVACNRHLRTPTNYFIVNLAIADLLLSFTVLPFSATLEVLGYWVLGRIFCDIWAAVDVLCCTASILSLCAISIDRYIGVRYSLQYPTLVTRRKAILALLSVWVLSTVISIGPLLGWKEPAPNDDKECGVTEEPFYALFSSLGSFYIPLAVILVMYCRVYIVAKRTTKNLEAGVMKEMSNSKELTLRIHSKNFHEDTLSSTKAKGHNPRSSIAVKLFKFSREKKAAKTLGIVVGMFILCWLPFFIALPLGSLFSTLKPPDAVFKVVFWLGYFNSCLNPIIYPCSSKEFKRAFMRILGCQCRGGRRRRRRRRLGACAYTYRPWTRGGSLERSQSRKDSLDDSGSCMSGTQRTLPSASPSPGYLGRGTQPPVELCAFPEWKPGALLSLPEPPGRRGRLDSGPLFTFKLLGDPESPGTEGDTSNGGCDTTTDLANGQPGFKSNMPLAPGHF
T1 sequence (P23944 whole entry): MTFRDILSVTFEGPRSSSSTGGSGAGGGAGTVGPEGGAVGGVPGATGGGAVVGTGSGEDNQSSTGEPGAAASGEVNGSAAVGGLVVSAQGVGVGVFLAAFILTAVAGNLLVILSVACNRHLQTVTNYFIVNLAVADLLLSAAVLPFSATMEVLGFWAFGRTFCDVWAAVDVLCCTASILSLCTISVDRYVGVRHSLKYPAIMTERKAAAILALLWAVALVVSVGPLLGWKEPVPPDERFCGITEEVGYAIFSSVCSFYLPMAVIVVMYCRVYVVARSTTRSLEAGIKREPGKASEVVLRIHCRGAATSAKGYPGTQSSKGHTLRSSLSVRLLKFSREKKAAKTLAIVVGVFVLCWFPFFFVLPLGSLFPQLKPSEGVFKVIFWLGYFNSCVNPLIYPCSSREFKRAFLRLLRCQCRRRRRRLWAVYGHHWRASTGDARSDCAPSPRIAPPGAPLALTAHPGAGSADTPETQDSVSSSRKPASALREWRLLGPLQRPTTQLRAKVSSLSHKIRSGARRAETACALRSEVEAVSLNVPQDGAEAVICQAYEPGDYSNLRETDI
T1 sequence (P43140 whole entry): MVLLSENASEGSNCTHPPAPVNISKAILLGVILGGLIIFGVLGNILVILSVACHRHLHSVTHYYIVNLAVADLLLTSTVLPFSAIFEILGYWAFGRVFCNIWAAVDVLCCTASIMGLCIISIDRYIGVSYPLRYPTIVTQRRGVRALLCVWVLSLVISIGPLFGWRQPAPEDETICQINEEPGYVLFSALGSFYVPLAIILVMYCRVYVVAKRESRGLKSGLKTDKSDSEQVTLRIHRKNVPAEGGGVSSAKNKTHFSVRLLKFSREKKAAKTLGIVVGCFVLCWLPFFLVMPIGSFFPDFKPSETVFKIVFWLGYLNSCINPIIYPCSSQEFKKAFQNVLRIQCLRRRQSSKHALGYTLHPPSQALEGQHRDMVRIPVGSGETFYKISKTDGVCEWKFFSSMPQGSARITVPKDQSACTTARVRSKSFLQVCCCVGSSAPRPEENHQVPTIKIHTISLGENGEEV

Mus musculus [17] = organism: Mus musculus; test: Antagonism of tetrabenazine (TBZ)-induced depression in mice measured for ptosis; type: functional; settings: Mus musculus; read-out: ED50; in short: as §3
Mus musculus [18] = organism: Mus musculus; test: Gross behavioral effects ascertained in mice; S indicates significant stimulant properties.; type: functional, organism-based; in short: as §1
[19] = target: Adrenergic receptor alpha-2 (Rattus norvegicus) (UniProt P22086+P19328+P22909); test: Binding affinity towards alpha-2 adrenergic receptor at 1.0 uM concentration; type: protein assay
[20] = target: D(1A) dopamine receptor (Rattus norvegicus) (UniProt P18901); test: Binding affinity towards dDopamine receptor D1 at 1.0 uM concentration; in short: as §5
[21] = target: Muscarinic acetylcholine receptor (Rattus norvegicus) (UniProt P08482+P08483+P08485+P08911+P10980); test: Binding affinity towards Muscarinic acetylcholine receptor at 1.0 uM concentration; type: protein assay
[22] = target: Norepinephrine transporter (Rattus norvegicus, UniProt Q9WTR4); test: Inhibition of uptake of tritiated norepinephrine (NE) in rat synaptosomes; type: subcellular, Brain
Mus musculus [23] = organism: Mus musculus; test: Antagonism of tetrabenazine (TBZ)-induced depression measured in mice by motor activity; type: functional; settings: Mus musculus; read-out: ED50; in short: as §3
Mus musculus [24] = organism: Mus musculus; test: Gross behavioral effects ascertained in mice; W indicates weak stimulant or depressant activity of little significance.; type: functional, organism-based; in short: as §1
[25] = target: Norepinephrine transporter (Rattus norvegicus) (UniProt Q9WTR4); test: Ability to inhibit the uptake of [3H]norepinephrine (NE) 0.1 uM concentration at rat brain synaptosomes; type: functional, subcellular; in short: as §4
Rattus norvegicus [26] = organism: Rattus norvegicus; test: Ability to inhibit the uptake of tritiated serotonin (5-HT) at 0.1 uM concentration in rat synaptosomes; type: functional; settings: Brain; in short: as §4
[27] = target: Adrenergic receptor alpha-1 (Rattus norvegicus) (UniProt P15823+P23944+P43140); test: Binding affinity towards alpha-1 adrenergic receptor at 1.0 uM concentration; type: protein assay; in short: as §5
Rattus norvegicus [28] = test: Ability to inhibit the uptake of tritiated serotonin(5-HT) at 0.1 mg/kg concentration; type: functional

Chain of D(2) dopamine receptor (Rattus norvegicus) (P61169 whole entry): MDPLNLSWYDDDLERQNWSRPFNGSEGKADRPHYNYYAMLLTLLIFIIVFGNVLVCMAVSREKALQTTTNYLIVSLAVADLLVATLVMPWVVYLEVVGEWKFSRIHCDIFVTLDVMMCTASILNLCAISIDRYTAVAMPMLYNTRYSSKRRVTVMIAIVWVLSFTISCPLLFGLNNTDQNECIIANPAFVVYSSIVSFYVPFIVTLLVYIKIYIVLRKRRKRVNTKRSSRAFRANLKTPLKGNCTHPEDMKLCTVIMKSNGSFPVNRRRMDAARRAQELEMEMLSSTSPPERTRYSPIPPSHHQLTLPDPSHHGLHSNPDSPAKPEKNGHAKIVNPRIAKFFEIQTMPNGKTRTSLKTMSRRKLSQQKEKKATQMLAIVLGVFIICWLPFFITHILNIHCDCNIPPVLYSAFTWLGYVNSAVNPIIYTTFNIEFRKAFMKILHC
Chain of Sodium-dependent serotonin transporter (Rattus norvegicus) (P31652 whole entry): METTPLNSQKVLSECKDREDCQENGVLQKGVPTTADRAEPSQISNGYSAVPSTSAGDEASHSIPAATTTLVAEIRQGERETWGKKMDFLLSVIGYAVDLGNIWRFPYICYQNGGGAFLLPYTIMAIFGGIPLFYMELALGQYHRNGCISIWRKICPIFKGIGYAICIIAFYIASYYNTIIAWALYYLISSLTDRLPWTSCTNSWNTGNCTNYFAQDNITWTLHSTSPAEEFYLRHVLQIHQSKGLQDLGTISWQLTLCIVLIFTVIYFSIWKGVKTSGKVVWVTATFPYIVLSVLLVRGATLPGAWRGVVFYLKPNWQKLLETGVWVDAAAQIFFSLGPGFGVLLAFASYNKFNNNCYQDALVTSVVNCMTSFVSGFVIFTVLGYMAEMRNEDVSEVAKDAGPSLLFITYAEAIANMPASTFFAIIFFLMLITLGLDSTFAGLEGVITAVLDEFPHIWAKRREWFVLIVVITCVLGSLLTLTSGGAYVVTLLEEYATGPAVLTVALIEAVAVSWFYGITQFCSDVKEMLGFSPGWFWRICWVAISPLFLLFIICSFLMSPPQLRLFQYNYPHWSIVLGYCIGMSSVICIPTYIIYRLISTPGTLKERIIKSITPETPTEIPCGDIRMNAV
Chain of Sodium-dependent dopamine transporter (P23977 whole entry): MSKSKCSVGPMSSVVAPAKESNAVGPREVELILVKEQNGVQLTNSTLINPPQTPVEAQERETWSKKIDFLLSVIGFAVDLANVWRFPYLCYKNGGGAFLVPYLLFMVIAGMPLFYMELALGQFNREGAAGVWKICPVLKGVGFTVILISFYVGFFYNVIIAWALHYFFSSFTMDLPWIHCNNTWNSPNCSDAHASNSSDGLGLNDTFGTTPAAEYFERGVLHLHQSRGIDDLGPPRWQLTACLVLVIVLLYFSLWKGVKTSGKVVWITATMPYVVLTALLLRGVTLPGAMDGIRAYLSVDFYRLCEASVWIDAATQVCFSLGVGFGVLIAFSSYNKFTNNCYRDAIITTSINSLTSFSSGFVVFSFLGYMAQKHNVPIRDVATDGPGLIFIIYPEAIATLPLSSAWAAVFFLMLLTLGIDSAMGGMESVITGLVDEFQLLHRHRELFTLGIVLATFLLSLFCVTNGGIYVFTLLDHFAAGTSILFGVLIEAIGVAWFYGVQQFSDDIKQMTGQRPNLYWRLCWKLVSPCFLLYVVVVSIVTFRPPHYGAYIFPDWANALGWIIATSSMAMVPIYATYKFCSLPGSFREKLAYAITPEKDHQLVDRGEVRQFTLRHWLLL
Chain of Serotonin 2 (5-HT2) receptor (Rattus norvegicus) (P08909 whole entry, looked up): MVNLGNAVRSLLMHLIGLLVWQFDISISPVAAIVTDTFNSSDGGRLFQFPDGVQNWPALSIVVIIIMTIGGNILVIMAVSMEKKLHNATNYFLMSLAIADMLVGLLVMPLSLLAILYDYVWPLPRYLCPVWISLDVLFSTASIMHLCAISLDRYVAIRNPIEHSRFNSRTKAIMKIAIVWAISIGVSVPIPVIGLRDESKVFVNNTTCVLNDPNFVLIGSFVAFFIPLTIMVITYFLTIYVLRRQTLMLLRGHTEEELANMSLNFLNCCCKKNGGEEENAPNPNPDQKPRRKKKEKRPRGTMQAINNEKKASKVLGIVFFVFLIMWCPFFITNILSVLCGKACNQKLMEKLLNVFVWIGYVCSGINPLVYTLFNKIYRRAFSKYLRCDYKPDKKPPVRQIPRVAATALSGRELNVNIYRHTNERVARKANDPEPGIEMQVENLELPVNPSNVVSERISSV
Chain of Serotonin 2 (5-HT2) receptor (Rattus norvegicus) (P14842 whole entry, looked up): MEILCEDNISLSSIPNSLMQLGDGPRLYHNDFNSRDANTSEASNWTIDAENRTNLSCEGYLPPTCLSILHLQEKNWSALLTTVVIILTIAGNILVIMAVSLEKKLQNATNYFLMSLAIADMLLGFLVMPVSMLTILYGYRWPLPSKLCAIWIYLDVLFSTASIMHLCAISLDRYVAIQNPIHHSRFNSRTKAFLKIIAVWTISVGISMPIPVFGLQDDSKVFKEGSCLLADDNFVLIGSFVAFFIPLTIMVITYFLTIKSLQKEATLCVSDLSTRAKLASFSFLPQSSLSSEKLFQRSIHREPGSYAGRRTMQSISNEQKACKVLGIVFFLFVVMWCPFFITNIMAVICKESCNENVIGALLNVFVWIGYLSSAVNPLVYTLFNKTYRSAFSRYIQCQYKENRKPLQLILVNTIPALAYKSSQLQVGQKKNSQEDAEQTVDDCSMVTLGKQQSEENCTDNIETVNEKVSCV
Chain of Serotonin 2 (5-HT2) receptor (Rattus norvegicus) (P30994 whole entry, looked up): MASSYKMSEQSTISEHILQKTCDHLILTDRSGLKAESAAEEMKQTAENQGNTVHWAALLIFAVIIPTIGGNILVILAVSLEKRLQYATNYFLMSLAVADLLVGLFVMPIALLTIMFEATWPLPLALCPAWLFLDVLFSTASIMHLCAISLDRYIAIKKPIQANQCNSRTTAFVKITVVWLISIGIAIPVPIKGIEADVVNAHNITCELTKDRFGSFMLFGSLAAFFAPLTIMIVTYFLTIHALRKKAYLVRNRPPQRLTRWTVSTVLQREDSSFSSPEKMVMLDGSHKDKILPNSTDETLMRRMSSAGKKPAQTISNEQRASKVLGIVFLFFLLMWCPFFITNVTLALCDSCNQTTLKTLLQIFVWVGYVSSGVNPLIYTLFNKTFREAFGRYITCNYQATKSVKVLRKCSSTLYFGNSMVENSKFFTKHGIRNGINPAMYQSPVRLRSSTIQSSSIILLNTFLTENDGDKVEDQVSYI
Chain of D(1A) dopamine receptor (Rattus norvegicus) (P18901 whole entry): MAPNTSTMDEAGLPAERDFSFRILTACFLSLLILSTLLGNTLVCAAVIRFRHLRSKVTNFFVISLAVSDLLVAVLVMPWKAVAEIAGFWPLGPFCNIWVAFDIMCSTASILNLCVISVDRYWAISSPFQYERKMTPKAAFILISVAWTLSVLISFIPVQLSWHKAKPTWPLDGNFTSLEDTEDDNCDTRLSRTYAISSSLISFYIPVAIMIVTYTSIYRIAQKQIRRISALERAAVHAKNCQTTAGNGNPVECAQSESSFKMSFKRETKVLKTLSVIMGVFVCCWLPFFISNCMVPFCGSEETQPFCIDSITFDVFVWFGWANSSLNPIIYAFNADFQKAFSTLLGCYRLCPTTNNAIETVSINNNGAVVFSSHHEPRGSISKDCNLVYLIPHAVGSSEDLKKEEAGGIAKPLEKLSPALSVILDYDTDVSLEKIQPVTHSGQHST
Chain of Norepinephrine transporter (Q9WTR4 whole entry): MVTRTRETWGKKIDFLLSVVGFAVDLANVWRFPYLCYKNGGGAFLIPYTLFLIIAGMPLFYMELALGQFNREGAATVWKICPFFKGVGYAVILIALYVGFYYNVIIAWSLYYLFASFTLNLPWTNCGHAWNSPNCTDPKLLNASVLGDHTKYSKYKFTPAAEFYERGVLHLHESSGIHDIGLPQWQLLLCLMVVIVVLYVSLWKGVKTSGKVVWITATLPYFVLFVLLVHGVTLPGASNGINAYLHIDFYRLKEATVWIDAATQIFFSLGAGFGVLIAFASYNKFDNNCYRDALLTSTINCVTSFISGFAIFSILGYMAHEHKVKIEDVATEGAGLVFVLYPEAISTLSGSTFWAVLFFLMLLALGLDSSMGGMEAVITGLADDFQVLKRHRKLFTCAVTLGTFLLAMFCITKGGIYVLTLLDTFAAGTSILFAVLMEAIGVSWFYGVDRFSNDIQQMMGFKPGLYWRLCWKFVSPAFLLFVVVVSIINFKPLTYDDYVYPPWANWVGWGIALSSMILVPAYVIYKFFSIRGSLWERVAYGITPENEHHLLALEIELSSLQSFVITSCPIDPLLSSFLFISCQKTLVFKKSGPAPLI
Chain of Norepinephrine transporter (Rattus norvegicus) (Q9WTR4 as listed by the source): as the sequence (Q9WTR4 whole entry) above

- Ki (Rattus norvegicus [3]): 2 nM
- inhibition [4]: 4%
- Ki [6]: > 1000 nM
Structure (SMILES): C[C@@]12CCCCN1C[C@@H](c1ccccc1)c1ccccc12
- behavior (Mus musculus [1]): Overt convulsant
- ED50 (Mus musculus [2]): inactive
- ED50 (Mus musculus [5]): inactive

- inhibition [7]: 58%
- inhibition [8]: 45%
- inhibition [9]: 9%
Structure (SMILES): FC(F)(F)c1cccc([C@@H]2CN3CCC[C@@H]3c3ccccc32)c1 (stereo in doubt; (-)-37b)

- Ki (Rattus norvegicus [10]): ~100 nM
Structure (SMILES): c1ccc([C@@H]2CN3CCC[C@H]3c3ccccc32)cc1 [listing 1 of 2 here]

Structure (SMILES): c1ccc([C@@H]2CN3CCC[C@H]3c3[nH]c4ccccc4c32)cc1
- ED50 (Mus musculus [11]): inactive
- inhibition in vivo at 0.1 mg/kg (Rattus norvegicus [12]): 7%
- inhibition in vivo at 0.1 mg/kg (Rattus norvegicus [13]): -21%
- behavior (Mus musculus [14]): Significant depressant
- ED50 (Mus musculus [15]): inactive

- Ki [16]: 252 nM
- inhibition [19]: 70%
- inhibition [20]: 27%
- inhibition [9]: 65%
- inhibition [21]: 3%
- Ki [22]: 0.74 nM
- Ki [6]: 5.1 nM
Structure (SMILES): Br.Oc1ccc([C@@H]2CN3CCC[C@@H]3c3ccccc32)cc1
- ED50 (Mus musculus [17]): 0.09 mg/kg
- behavior (Mus musculus [18]): Stimulant
- ED50 (Mus musculus [23]): 0.4 mg/kg

- inhibition [25]: 21%
- inhibition [4]: -10%
Structure (SMILES): c1ccc([C@@H]2CN3CCC[C@H]3c3ccccc32)cc1 [listing 2 of 2 here]
- behavior (Mus musculus [1]): Overt convulsant
- ED50 (Mus musculus [2]): inactive
- ED50 (Mus musculus [15]): inactive
- behavior (Mus musculus [24]): Weak
- inhibition (Rattus norvegicus [26]): 1%

- inhibition [27]: 48%
- inhibition [8]: 44%
Structure (SMILES): FC(F)(F)c1cccc([C@@H]2CN3CCC[C@@H]3c3ccccc32)c1 (stereo in doubt; (+)-37b)
- behavior (Mus musculus [24]): Partial stimulant

Structure (SMILES): c1ccc([C@@H]2CN3CCC[C@H]3Cc3ccccc32)cc1
- inhibition in vivo at 0.1 mg/kg (Rattus norvegicus [28]): 6%

From ChEMBL document CHEMBL1123812, “Pyrroloisoquinoline antidepressants. 2. In-depth exploration of structure-activity relationships” (J Med Chem, 1987)
